Results taken from PMC7455490 (Science Advances, 2020).
Where no end group is shown, it is not given here. [ ]: non-standard residue; d: D form.

Columns and labels:
[1] = Transdermal delivery of TRAIL, Franz diffusion cells; assay type: in vitro ADME, mice; conditions: C57BL/6 mouse skin, ELISA, n = 3
How it was run: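 Excised C57BL/6 mouse skin was mounted in Franz diffusion cells, with vesicle suspensions (1 μg/ml) in the donor cell. Receptor samples were withdrawn at 0.5, 1, 2, 4, 8, 10 and 24 h and replaced with fresh PBS. TRAIL in the receptor samples was quantified by ELISA.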

[2] = Bioactivity of TRAIL at high temperatures; conditions: 55 and 60°C, n = 3
[3] = system: B16F10 tumor-bearing mice; experiment: In vivo distribution after topical application, fluorescence imaging; conditions: 10 μg per mouse, 1, 3 and 6 hours
How it was run: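 Mice were anaesthetized and dorsal skin depilated, then DiI-labelled peptide-modified vesicles were applied topically. Whole-body fluorescence was imaged. Tumors and major organs were collected for fluorescence imaging at 6 hours after application.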

[4] = system: B16F10 cells; experiment: Peptide binding by flow cytometry, B16F10; assay type: cell-based, mouse; conditions: 5 μM peptide, 2 hours, compared with L02 cells
How it was run: (§1)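 Cells were grown in DMEM with 10% FBS and penicillin/streptomycin at 37°C, 5% CO2. They were seeded at 10^6 per well and cultured 24 h at 37°C. Then 5 μM test peptide was added for 2 h. Cells were washed twice with 4°C PBS, and intracellular fluorescence intensity was read by flow cytometry.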

[5] = system: L02 cells; experiment: Peptide binding by flow cytometry, L02; assay type: cell-based, human; conditions: 5 μM peptide, 2 hours, low αvβ3 expression
How it was run: as §1

[6] = system: dorsal skin of C57BL/6 mice; experiment: Skin penetration test, fluorescence in skin slices; assay type: in vivo; conditions: topical, 10 μg per mouse, 6 hours, fluorescence microscopy
How it was run: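 C57BL/6 mice, 4 weeks old, were anaesthetised and had their dorsal skin depilated. Once skin had restored full function, GFP-labelled test vesicles or free FITC-BSA were applied topically. After 6 h the mice were killed by cervical dislocation, and treated dorsal skin was collected, washed, paraffin-embedded and cut into 6 μm sections. Penetration depth was observed by fluorescence microscopy.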

[7] = Photothermal response to NIR irritation; assay type: physicochemical; conditions: 1 μg/ml, 808 nm NIR 2 W/cm^2 for 3 min, n = 3
[8] = system: B16F10 cells; experiment: qRT-PCR gene levels in treated B16F10 cells; assay type: cell-based, mouse; conditions: B16F10, + NIR, n = 3
[9] = system: B16F10 melanoma in C57BL/6 mice; experiment: Antitumor performance, second wave; assay type: in vivo; conditions: NIR 0.6 W/cm^2, within 3 min, thermographic imaging
How it was run: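 B16F10 cells (3 × 10^6 per mouse) implanted s.c. in right flank of C57BL/6 mice; treatment began at 100 mm3 tumors. Groups (n = 6) got topical ICG-loaded test formulations (0.5 mg OMV/kg). Unabsorbed material was wiped off at 12 h, then the whole tumor was irradiated under anaesthesia at 808 nm, 0.6 W/cm2, 3 min. Tumor sections: TUNEL with proteinase K (20 μg/ml), fluorescein-dUTP 90 min, DAPI counterstain, confocal imaging. Also Fontana-Masson melanin stain, and IHC for cleaved caspase 3, CD63 and S100-β with HRP secondaries and hematoxylin counterstain.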

[10] = system: B16F10 cells; experiment: WB protein levels in treated B16F10 cells or their derived OMVs; assay type: cell-based, mouse; conditions: B16F10, + NIR (Fig. 4G)
[11] = molecular target: human recombinant αvβ3 integrin (R&D Systems), NT-647 labelled (human) (UniProt P06756); experiment: MST
[12] = molecular target: αvβ3 integrin on B16F10 melanoma cells (mouse (endogenous in B16F10), UniProt P43406 31-1044; O54890 26-787); experiment: flow cytometry on cells
Sequence of αvβ3 integrin on B16F10 melanoma cells (P43406 31-1044, chain 1 of 2): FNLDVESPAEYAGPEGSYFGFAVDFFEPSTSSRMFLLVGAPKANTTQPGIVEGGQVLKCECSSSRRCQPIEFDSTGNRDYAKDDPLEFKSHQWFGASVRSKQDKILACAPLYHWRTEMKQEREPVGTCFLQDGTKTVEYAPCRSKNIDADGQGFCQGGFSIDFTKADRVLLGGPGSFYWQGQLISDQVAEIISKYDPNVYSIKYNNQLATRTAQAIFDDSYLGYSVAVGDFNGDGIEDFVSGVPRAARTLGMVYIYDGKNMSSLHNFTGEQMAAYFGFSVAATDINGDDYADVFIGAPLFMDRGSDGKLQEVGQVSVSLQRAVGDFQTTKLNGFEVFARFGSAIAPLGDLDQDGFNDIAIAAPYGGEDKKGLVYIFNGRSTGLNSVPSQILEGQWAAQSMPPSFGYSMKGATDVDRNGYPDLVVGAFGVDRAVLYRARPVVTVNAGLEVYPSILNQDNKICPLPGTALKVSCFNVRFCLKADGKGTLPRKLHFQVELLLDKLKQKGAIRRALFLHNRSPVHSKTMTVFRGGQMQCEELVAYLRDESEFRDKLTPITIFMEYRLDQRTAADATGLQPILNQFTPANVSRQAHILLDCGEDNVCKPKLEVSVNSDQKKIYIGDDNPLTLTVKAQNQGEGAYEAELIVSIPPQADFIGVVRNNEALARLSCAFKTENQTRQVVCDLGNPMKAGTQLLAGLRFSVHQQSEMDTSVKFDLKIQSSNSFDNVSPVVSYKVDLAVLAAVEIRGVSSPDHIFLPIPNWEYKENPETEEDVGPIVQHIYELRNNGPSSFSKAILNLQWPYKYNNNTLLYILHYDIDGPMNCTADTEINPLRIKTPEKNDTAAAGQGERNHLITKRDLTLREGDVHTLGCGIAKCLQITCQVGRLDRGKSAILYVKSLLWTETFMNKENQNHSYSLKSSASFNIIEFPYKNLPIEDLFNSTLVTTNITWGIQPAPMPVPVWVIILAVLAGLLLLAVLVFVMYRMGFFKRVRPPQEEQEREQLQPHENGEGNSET
Sequence of αvβ3 integrin on B16F10 melanoma cells (O54890 26-787, chain 2 of 2): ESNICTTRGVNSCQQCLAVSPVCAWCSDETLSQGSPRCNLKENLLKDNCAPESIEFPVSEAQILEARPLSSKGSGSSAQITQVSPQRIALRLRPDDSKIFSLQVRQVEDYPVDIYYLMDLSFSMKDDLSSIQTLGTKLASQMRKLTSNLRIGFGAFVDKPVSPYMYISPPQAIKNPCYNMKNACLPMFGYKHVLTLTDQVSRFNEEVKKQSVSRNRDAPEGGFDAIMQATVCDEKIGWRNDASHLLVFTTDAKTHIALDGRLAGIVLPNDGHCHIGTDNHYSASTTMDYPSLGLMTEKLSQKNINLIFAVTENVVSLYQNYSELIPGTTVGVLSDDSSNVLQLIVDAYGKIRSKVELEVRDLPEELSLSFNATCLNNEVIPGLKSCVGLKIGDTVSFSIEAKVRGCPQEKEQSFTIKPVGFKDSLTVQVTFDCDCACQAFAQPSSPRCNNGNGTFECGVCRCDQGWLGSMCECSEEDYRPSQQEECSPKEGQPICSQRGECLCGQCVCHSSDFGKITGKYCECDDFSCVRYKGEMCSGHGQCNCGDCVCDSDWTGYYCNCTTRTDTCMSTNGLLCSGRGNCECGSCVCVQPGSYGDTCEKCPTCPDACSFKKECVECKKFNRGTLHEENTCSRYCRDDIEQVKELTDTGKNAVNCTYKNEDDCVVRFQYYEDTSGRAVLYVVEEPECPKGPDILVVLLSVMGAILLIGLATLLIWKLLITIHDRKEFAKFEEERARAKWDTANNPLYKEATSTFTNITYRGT

TRAIL: Recombinant human tumor necrosis factor related apoptosis-inducing ligand
transdermal amount of TRAIL [1]: too low to be detected | bioactivity of TRAIL at high temperatures [2]: No loss of bioactivity

CCCCCCCCCCCCCCCCCCN1C(=CC=CC2=[N+](CCCCCCCCCCCCCCCCCC)c3ccccc3C2(C)C)C(C)(C)c2ccccc21.[O-][Cl+3]([O-])([O-])[O-] [Dil, 1,1′-dioctadecyl-3,3,3′,3′-tetramethylindocarbocyanine perchlorate]
fluorescence at tumor site after topical application [3]: Low fluorescent signal

RhB-RGP: rhodamine B–labeled RGP (RW[code r]NMGGGGIVRRADRAAVP; also: rhodamine B label, position not given here)
binding to B16F10 cells [4]: significantly enhanced | binding to L02 cells [5]: weak binding

FITC-BSA: fluorescein isothiocyanate (FITC)–labeled bovine serum albumin
penetration through SC, fluorescence in skin slices [6]: incapable of penetrating through SC

CC1(C)C(/C=C/C=C/C=C/C=C2\N(CCCCS(=O)(=O)O)c3ccc4ccccc4c3C2(C)C)=[N+](CCCCS(=O)(=O)[O-])c2ccc3ccccc3c21 [ICG, indocyanine green]
temperature reached from 25°C upon NIR irritation [7]: 35 °C | c-FLIP mRNA level, decreased to [8]: 63% | survivin mRNA level, decreased to [8]: 56% | temperature of tumor sites [9]: around 32 °C | increase of cleaved caspase 3 level [10]: 2.4 fold | increase of cleaved caspase 8 level [10]: 3.3 fold

RWRNMGGGGIVRRADRAAVP (not fully specified (residue 3); printed as RWrNMGGGGIVRRADRAAVP) [RGP (RWr…), αvβ3 integrin-specific peptide]
Kd [11]: 1.54 nM

RW[code r]NMGGGGIVRRADRAAVP (also: rhodamine B label, position not given here) [rhodamine B-labeled RGP (RhB-RGP)]
fold fluorescence intensity against RhB-RGD [12]: 6.3 fold
